Assays:
UACC-903 [1] = assay: Induction of apoptosis in human UACC-903 cells assessed as early apoptotic cells at 1 uM after 24 hrs using annexin-V-PE/7-AAD double staining by flow cytometry; type: functional
How it was run: (§1)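 UACC 903 cells were exposed 24 h at 37 °C to 1, 5 or 25 µM, with DMSO as control. Cells were harvested, washed twice in cold PBS and resuspended at 1×10^6 cells/mL in binding buffer. They were stained with 7-AAD plus PE Annexin V for 20 min at room temperature in the dark and run by flow cytometry within 1 h. Gating: double-negative live, 7-AAD+ dead, Annexin V+/7-AAD− early apoptotic. Three separate experiments.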

Mus musculus [2] = assay: Systemic toxicity in Swiss Webster mouse assessed as weight loss at 10 mg/kg, ip administered every day for 28 days; type: organism-based; parameters: dose 10 mg/kg, route intraperitoneal; conditions: in vivo, 672 h
How it was run: (§2)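 Swiss Webster mice, n = 4 per group, dosed i.p. once daily for 28 days at 5, 7.5, 10 or 15 mg/kg body weight. Body weight recorded twice per week; deaths noted over the dosing period.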

SK-MEL-37 (Homo sapiens) [3] = assay: Cytotoxicity against human SK-MEL-37 cells assessed as decrease in cell viability after 24 hrs by MTS assay
UACC-903 [4] = assay: Induction of apoptosis in human UACC-903 cells assessed as non-viable cells at 25 uM after 24 hrs using annexin-V-PE/7-AAD double staining by flow cytometry; type: functional; how it was run: as §1
UACC-903 [5] = assay: Induction of apoptosis in human UACC-903 cells assessed as non-viable cells at 5 uM after 24 hrs using annexin-V-PE/7-AAD double staining by flow cytometry; type: functional; how it was run: as §1
UACC-903 [6] = assay: Cytotoxicity against human UACC-903 cells assessed as decrease in cell viability after 72 hrs by MTS assay; type: functional, cell-based
How it was run: (§3)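 Cells in DMEM with 10% FBS at 37 °C and 5% CO2 were plated at 5×10^3 per well and grown 24 h. They were then exposed 24 or 72 h to 0.5, 1, 5, 10, 25 and 50 µM, with final DMSO 0.5% and DMSO controls. MTS/PMS was added for 4 h at 37 °C. A492 was read with the medium blank subtracted and expressed as % of control. IC50 was taken from three independent experiments (mean ± S.E.).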

1205Lu [7] = assay: Cytotoxicity against human 1205 Lu cells assessed as decrease in cell viability after 72 hrs by MTS assay; type: functional, cell-based; how it was run: as §3
UACC-903 [8] = assay: Induction of apoptosis in human UACC-903 cells assessed as early apoptotic cells at 25 uM after 24 hrs using annexin-V-PE/7-AAD double staining by flow cytometry; type: functional; how it was run: as §1
[9] = Cytotoxicity against human A375-S2 cells after 24 hrs by MTS assay; type: functional, cell-based; conditions: A375-S2, 24 h; how it was run: as §3
Mus musculus [10] = assay: Systemic toxicity in Swiss Webster mouse assessed as mortality at 10 mg/kg, ip administered every day for 28 days; type: organism-based; parameters: dose 10 mg/kg, route intraperitoneal; conditions: in vivo, 672 h; how it was run: as §2
A375-S2 [11] = assay: Cytotoxicity against human A375-S2 cells assessed as decrease in cell viability after 24 hrs by MTS assay; type: functional, cell-based; how it was run: as §3
UACC-903 [12] = assay: Induction of apoptosis in human UACC-903 cells assessed as late apoptotic cells at 25 uM after 24 hrs using annexin-V-PE/7-AAD double staining by flow cytometry; type: functional; how it was run: as §1
UACC-903 [13] = assay: Induction of apoptosis in human UACC-903 cells assessed as viable cells at 1 uM after 24 hrs using annexin-V-PE/7-AAD double staining by flow cytometry; type: functional; conditions: UACC-903, 24 h, read-out: Activity; how it was run: as §1
[14] = Cytotoxicity against human SK-MEL-37 cells after 24 hrs by MTS assay; type: functional, cell-based; how it was run: as §3
UACC-903 [15] = assay: Induction of apoptosis in human UACC-903 cells assessed as viable cells at 25 uM after 24 hrs using annexin-V-PE/7-AAD double staining by flow cytometry; type: functional; conditions: UACC-903, 24 h, read-out: Activity; how it was run: as §1
UACC-903 [16] = assay: Induction of apoptosis in human UACC-903 cells assessed as late apoptotic cells at 5 uM after 24 hrs using annexin-V-PE/7-AAD double staining by flow cytometry; type: functional; how it was run: as §1
Mus musculus [17] = assay: Systemic toxicity in Swiss Webster mouse assessed as mortality at 15 mg/kg, ip administered every day for 28 days; type: organism-based; parameters: dose 15 mg/kg, route intraperitoneal; conditions: in vivo, 672 h; how it was run: as §2
UACC-903 [18] = assay: Cytotoxicity against human UACC-903 cells after 24 hrs by MTS assay; type: functional, cell-based; conditions: UACC-903, 24 h; how it was run: as §3
[19] = Cytotoxicity against human 1205 Lu cells after 24 hrs by MTS assay; type: functional, cell-based; how it was run: as §3
[20] = Cytotoxicity against human A375-S2 cells after 72 hrs by MTS assay; type: functional, cell-based; conditions: A375-S2, 72 h; how it was run: as §3
A375-S2 [21] = assay: Cytotoxicity against human A375-S2 cells assessed as decrease in cell viability after 72 hrs by MTS assay; type: functional, cell-based; how it was run: as §3
UACC-903 [22] = assay: Antitumor activity against human UACC-903 cells xenografted in athymic Harlan Sprague-Dawley nude mouse assessed as reduction in tumor growth at 8.5 to 10 mg/kg, ip administered thrice per week for 24 days measured after 21 days; type: functional; conditions: dose mg/kg 8.5-10; route intraperitoneal
How it was run: (§4)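 Female athymic nude mice, 4–6 weeks old, received 5×10^6 UACC 903 cells s.c. in DMEM/10% FBS above both rib cages. After six days they were randomized at 5 mice/group, 2 tumors/mouse. Dosing was i.p. Mon/Wed/Fri, with one arm dosed daily; controls got DMSO vehicle. Tumor dimensions (calipers, mm³) and body weight were recorded three times weekly.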

[23] = Cytotoxicity against human 1205 Lu cells after 72 hrs by MTS assay; type: functional, cell-based; how it was run: as §3
1205Lu [24] = assay: Cytotoxicity against human 1205 Lu cells assessed as decrease in cell viability after 24 hrs by MTS assay; type: functional, cell-based; how it was run: as §3
UACC-903 [25] = assay: Induction of apoptosis in human UACC-903 cells assessed as viable cells at 5 uM after 24 hrs using annexin-V-PE/7-AAD double staining by flow cytometry; type: functional; conditions: UACC-903, 24 h, read-out: Activity; how it was run: as §1
Mus musculus [26] = assay: Systemic toxicity in athymic Harlan Sprague-Dawley nude mouse xenografted with human UACC-903 cells assessed as reduction in body weight at 8.5 to 10 mg/kg, ip administered thrice a week for 24 days; type: organism-based; parameters: dose 8.5-10 mg/kg, route intraperitoneal; conditions: in vivo, 576 h; how it was run: as §4
UACC-903 [27] = assay: Induction of apoptosis in human UACC-903 cells assessed as non-viable cells at 1 uM after 24 hrs using annexin-V-PE/7-AAD double staining by flow cytometry; type: functional; how it was run: as §1
UACC-903 [28] = assay: Cytotoxicity against human UACC-903 cells after 72 hrs by MTS assay; type: functional, cell-based; conditions: UACC-903, 72 h; how it was run: as §3
UACC-903 [29] = assay: Induction of apoptosis in human UACC-903 cells assessed as increase in apoptotic cells after 24 hrs using annexin-V-PE/7-AAD double staining by flow cytometry; type: functional, cell-based; how it was run: as §1
SK-MEL-37 (Homo sapiens) [30] = assay: Cytotoxicity against human SK-MEL-37 cells assessed as decrease in cell viability after 72 hrs by MTS assay
[31] = Cytotoxicity against human SK-MEL-37 cells after 72 hrs by MTS assay; type: functional, cell-based; how it was run: as §3
UACC-903 [32] = assay: Cytotoxicity against human UACC-903 cells assessed as decrease in cell viability after 24 hrs by MTS assay; type: functional, cell-based; how it was run: as §3
UACC-903 [33] = assay: Induction of apoptosis in human UACC-903 cells assessed as early apoptotic cells at 5 uM after 24 hrs using annexin-V-PE/7-AAD double staining by flow cytometry; type: functional; how it was run: as §1
UACC-903 [34] = assay: Induction of apoptosis in human UACC-903 cells assessed as late apoptotic cells at 1 uM after 24 hrs using annexin-V-PE/7-AAD double staining by flow cytometry; type: functional; how it was run: as §1
Mus musculus [35] = assay: Systemic toxicity in athymic Harlan Sprague-Dawley nude mouse xenografted with human UACC-903 cells assessed as mortality at 10 mg/kg, ip administered daily for 28 days; type: organism-based; parameters: dose 10 mg/kg, route intraperitoneal; conditions: in vivo, 672 h
Mus musculus [36] = assay: Systemic toxicity in Swiss Webster mouse assessed as reduction in body weight at 10 mg/kg, ip administered daily for 28 days; parameters: scale not given: the % may be the effect or the level left; conditions: in vivo, 672 h

| SMILES | Activity (UACC-903 [1]) [%] | Activity (Mus musculus [2]) | Activity (SK-MEL-37 (Homo sapiens) [3]) | Activity (UACC-903 [4]) [%] | Activity (UACC-903 [5]) [%] | Activity (UACC-903 [6]) | Activity (1205Lu [7]) | Activity (UACC-903 [8]) [%] | IC50 [9] [µM] | Activity (Mus musculus [10]) | Activity (A375-S2 [11]) | Activity (UACC-903 [12]) [%] | viability at 1 µM (UACC-903 [13]) [%] | IC50 [14] [µM] | viability at 25 µM (UACC-903 [15]) [%] | Activity (UACC-903 [16]) [%] | Activity (Mus musculus [17]) | IC50 (UACC-903 [18]) [µM] | IC50 [19] [µM] | IC50 [20] [µM] | further results |
| --- | --- | --- | --- | --- | --- | --- | --- | --- | --- | --- | --- | --- | --- | --- | --- | --- | --- | --- | --- | --- | --- |
| O=C1c2cccc3cccc(c23)C(=O)N1CCCCN=C=S | 21.1 | Non-toxic | Dose-dependent effect | 6.43 | 9.69 | Dose-dependent effect | Dose-dependent effect | 51.7 | 6.89 | Non-toxic | Dose-dependent effect | 19.3 | 62.7 | 3.89 | 22.5 | 16 | Toxic | 10.7 | 4.88 | 3.47 | Activity (A375-S2 [21]): Dose-dependent effect; growth inhibition (GI) (UACC-903 [22]): 30%; IC50 [23]: 3.03 µM; Activity (1205Lu [24]): Dose-dependent effect; viability at 5 µM (UACC-903 [25]): 39.4%; Activity (Mus musculus [26]): Non-toxic; Activity (UACC-903 [27]): 6.42%; IC50 (UACC-903 [28]): 5.17 µM; Activity (UACC-903 [29]): Dose-dependent effect; Activity (SK-MEL-37 (Homo sapiens) [30]): Dose-dependent effect; IC50 [31]: 2.12 µM; Activity (UACC-903 [32]): Dose-dependent effect; Activity (UACC-903 [33]): 34.9%; Activity (UACC-903 [34]): 9.79% |
| O=C1c2cccc3cccc(c23)C(=O)N1CCCCCCN=C=S | 12.9 | Non-toxic | Dose-dependent effect | 1.15 | 2.11 | Dose-dependent effect | Dose-dependent effect | 71.6 | 5.07 | Non-toxic | Dose-dependent effect | 8.56 | 77.8 | 3.07 | 18.7 | 28.7 | Toxic | 9.02 | 11.5 | 3.54 | Activity (A375-S2 [21]): Dose-dependent effect; growth inhibition (GI) (UACC-903 [22]): 50%; IC50 [23]: 5.25 µM; Activity (1205Lu [24]): Dose-dependent effect; viability at 5 µM (UACC-903 [25]): 19.6%; Activity (Mus musculus [26]): Non-toxic; Activity (UACC-903 [27]): 2.99%; IC50 (UACC-903 [28]): 7.6 µM; Activity (UACC-903 [29]): Dose-dependent effect; Activity (SK-MEL-37 (Homo sapiens) [30]): Dose-dependent effect; IC50 [31]: 1.67 µM; Activity (UACC-903 [32]): Dose-dependent effect; Activity (UACC-903 [33]): 49.6%; Activity (UACC-903 [34]): 6.25% |
| O=C1c2cccc3cc([N+](=O)[O-])cc(c23)C(=O)N1CCN=C=S | 17.9 | Non-toxic | Dose-dependent effect | 0.19 | 1.23 | Dose-dependent effect | Dose-dependent effect | 79.8 | 7.88 | Non-toxic | Dose-dependent effect | 18.6 | 72.9 | 2.88 | 1.4 | 11.9 | Toxic | 8.38 | 5.82 | 2.81 | Activity (Mus musculus [35]): Non-toxic; Activity (A375-S2 [21]): Dose-dependent effect; growth inhibition (GI) (UACC-903 [22]): 60%; IC50 [23]: 3.91 µM; Activity (1205Lu [24]): Dose-dependent effect; viability at 5 µM (UACC-903 [25]): 64.7%; Activity (Mus musculus [26]): Non-toxic; Activity (UACC-903 [27]): 1.39%; IC50 (UACC-903 [28]): 5.5 µM; Activity (UACC-903 [29]): Dose-dependent effect; Activity (SK-MEL-37 (Homo sapiens) [30]): Dose-dependent effect; IC50 [31]: 1.73 µM; Activity (UACC-903 [32]): Dose-dependent effect; Activity (UACC-903 [33]): 22.2%; Activity (UACC-903 [34]): 7.83%; Activity (Mus musculus [36]): 10% |

From ChEMBL document CHEMBL1806370, “Development of novel naphthalimide derivatives and their evaluation as potential melanoma therapeutics” (Eur J Med Chem, 2011)
